Active and inactive are the calls of the source.
Legend:
[1] = biological target: T1, Protein cereblon/3-hydroxy-3-methylglutaryl-coenzyme A reductase (Homo sapiens) (UniProt P04035+Q96SW2); assay: Protac activity at human Flag-tagged CRBN/T7-tagged HMGCR transfected in Insig-1/Insig-2 deficient Chinese hamster SRD15 cells assessed as induction of HMGCR degradation at 0.01 to 1 uM after 16 hrs by immunoblotting analysis
In short: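 SRD15 cells co-transfected with T7-HMGCR and Flag-CRBN (wild type or YW/AA mutant), then treated with DMSO or 1 μM compound for 16 h; transfected HMGCR measured by immunoblotting.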

[2] = biological target: T2, Thioredoxin domain-containing protein 11 (Homo sapiens) (UniProt Q6PKC3); assay: Activation of TXNDC11 (unknown origin)
T2 sequence (whole entry): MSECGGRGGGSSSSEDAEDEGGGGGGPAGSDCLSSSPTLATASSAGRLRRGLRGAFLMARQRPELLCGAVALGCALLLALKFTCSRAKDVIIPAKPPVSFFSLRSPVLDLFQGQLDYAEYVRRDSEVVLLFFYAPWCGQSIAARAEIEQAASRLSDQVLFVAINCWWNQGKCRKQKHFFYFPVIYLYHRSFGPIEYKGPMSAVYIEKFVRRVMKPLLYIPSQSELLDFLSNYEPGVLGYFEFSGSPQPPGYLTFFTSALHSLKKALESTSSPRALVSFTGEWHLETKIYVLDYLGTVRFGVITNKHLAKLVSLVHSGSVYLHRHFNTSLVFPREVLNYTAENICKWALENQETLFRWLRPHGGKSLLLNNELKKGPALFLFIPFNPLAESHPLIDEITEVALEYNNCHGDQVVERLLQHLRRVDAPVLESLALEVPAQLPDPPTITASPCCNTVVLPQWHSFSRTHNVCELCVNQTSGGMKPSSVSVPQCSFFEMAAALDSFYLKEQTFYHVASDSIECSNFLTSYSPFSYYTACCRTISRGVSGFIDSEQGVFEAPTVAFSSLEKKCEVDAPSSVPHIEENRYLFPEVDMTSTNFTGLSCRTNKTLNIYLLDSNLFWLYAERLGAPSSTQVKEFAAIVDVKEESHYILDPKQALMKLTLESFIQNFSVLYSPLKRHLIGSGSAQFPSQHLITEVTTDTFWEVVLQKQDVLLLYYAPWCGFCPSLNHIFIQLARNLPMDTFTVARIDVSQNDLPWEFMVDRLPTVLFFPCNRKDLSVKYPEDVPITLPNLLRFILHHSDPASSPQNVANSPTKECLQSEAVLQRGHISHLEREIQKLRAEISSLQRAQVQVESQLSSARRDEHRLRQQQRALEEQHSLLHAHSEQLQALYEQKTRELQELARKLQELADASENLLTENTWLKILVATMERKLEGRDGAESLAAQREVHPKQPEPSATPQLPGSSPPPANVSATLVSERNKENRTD

[3] = biological target: T1, Protein cereblon/3-hydroxy-3-methylglutaryl-coenzyme A reductase (Homo sapiens); assay: Protac activity at human Flag-tagged CRBN/T7-tagged HMGCR expressed in Chinese hamster SRD15 cells transfected with HA-tagged ubiquitin assessed as increase in HMGCR immunoprecipitation 1 uM incubated for 16 hrs followed by pomalidomide addition addition and measured after 5 hrs in presence of MG132 by Western blot analysis; type: cell-based
[4] = biological target: T3, Protein cereblon/3-hydroxy-3-methylglutaryl-coenzyme A reductase (Cricetulus griseus) (UniProt P00347+G3H338); assay: Protac activity at CRBN/HMGCR in Insig-1/Insig-2 deficient Chinese hamster SRD15 cells assessed as HMGCR level at 1 uM after 16 hrs by immunoblotting analysis (reference value: 1)
In short: (§1)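 Dose-response in SRD15 cells in Medium A with 5% FBS, 16 h treatment, DMSO final 0.1% or lower. RIPA lysates immunoblotted for HMGCR. HMGCR densitometry normalized to actin, with the DMSO group set to 1. Three repeats. DC50 is taken from a dose-response fit of the semi-quantitative blots, mean of 3 independent experiments.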
Target sequence in this assay (G3H338 1-445 partner): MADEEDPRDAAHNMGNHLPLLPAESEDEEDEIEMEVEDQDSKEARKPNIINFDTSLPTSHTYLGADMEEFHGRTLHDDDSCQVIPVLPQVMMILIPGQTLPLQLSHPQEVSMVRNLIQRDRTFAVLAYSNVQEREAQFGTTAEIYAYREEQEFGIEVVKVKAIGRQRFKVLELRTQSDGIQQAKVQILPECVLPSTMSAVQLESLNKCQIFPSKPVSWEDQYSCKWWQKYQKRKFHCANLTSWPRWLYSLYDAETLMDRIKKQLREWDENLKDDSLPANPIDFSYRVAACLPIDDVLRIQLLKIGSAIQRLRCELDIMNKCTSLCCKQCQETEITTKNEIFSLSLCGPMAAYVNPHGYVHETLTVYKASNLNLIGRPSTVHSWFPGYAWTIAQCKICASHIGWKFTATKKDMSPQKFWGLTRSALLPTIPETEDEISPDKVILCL
Target sequence in this assay (P00347 whole entry): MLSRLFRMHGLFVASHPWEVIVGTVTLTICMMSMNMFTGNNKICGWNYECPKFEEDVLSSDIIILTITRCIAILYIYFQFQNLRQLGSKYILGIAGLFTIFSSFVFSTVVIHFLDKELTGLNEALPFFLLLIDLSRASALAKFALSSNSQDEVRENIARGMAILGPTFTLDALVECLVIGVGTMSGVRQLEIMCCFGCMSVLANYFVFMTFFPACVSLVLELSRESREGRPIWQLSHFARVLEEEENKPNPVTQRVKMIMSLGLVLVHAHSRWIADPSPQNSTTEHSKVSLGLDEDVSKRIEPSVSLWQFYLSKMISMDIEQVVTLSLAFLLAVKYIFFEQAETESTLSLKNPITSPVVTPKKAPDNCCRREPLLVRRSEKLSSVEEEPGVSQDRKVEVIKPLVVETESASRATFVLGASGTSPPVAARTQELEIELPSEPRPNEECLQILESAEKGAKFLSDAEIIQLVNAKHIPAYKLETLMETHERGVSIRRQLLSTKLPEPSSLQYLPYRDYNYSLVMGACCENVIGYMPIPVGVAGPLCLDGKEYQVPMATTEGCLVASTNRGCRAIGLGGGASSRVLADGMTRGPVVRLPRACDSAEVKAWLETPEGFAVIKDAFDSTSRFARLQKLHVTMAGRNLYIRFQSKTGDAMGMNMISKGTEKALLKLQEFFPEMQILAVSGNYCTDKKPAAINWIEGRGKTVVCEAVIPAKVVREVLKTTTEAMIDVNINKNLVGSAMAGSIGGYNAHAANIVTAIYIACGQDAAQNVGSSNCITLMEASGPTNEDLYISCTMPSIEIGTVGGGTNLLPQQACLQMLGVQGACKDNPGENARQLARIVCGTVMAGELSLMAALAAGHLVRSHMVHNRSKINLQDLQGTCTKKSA

[5] = biological target: T3, Protein cereblon/3-hydroxy-3-methylglutaryl-coenzyme A reductase (Cricetulus griseus); assay: Protac activity at CRBN/HMGCR in Insig-1/Insig-2 deficient Chinese hamster SRD15 cells assessed as HMGCR level at 3 uM after 16 hrs by immunoblotting analysis (reference value: 1); in short: as §1
[6] = biological target: T1, Protein cereblon/3-hydroxy-3-methylglutaryl-coenzyme A reductase (Homo sapiens); assay: Protac activity at human Flag-tagged CRBN/Myc-tagged HMGCR expressed in HEK293T cells assessed as induction of HMGCR immunoprecipitation 1 uM preincubated for 16 hrs followed by pomalidomide addition addition and measured after 5 hrs by Western blot analysis; type: cell-based; settings: HEK-293T
[7] = test system: Huh-7; assay: Inhibition of cholesterol biosynthesis in human HuH7 cells preincubated for 14 hrs and followed by addition of 14C-acetate and measured after 2 hrs by TL method; type: functional, cell-based
In short: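 Sterol-depleted Huh7 cells (Medium B plus 5% lipoprotein-deficient serum) treated at varying concentrations for 14 h, pulse-labelled with ¹⁴C-acetate 1 μCi/μL for 2 h, washed, lysed in 0.1 M NaOH; lipids separated by TLC, ¹⁴C-cholesterol read by phosphorimager, DMSO set to 1.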

[8] = biological target: T3, Protein cereblon/3-hydroxy-3-methylglutaryl-coenzyme A reductase (Cricetulus griseus); assay: Protac activity at CRBN/HMGCR in 5'-GCAAGGCAGUGUAUAUUAU-3' siRNA transfected in Insig-1/Insig-2 deficient Chinese hamster SRD15 cells assessed as induction of HMGCR degradation at 1 uM after 16 hrs by immunoblotting analysis
In short: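 SRD15 cells (Insig-1/Insig-2-deficient CHO-7) in Medium A with 5% FBS at 37 °C, 5% CO2; transfected with negative-control or Crbn-targeting siRNA duplexes for 48 h, then given 1 μM degrader for 16 h. HMGCR by SDS-PAGE immunoblot of RIPA lysates. Knockdown efficiency checked by qRT-PCR against hamster GAPDH, comparative CT method. n = 3 independent experiments.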

[9] = test system: Huh-7; assay: Effect on total neutral lipid in human HuH7 cells assessed change in lipid droplet count at 1 uM after 16 hrs by Oil Red O staining based method; type: ADME, cell-based; settings: huh-7, 16 h
In short: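 Huh7 cells on glass coverslips, treated, fixed in 4% paraformaldehyde in PBS 30 min at room temperature, stained 15 min with 0.5% (w/v) Oil Red O in propylene glycol, washed in water; lipid droplets examined relative to DMSO.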

[10] = biological target: T1, Protein cereblon/3-hydroxy-3-methylglutaryl-coenzyme A reductase (Homo sapiens); assay: Protac activity at human Flag-tagged CRBN/T7-tagged HMGCR expressed in Chinese hamster SRD15 cells transfected with HA-tagged ubiquitin assessed as increase in HMGCR immunoprecipitation 1 uM preincubated for 16 hrs followed by MG132 addition addition and measured after 5 hrs by Western blot analysis; type: cell-based
[11] = Effect on HMGCR mRNA expression in Chinese hamster SRD15 cells at 1 uM after 16 hrs by quantitative real-time PCR analysis; type: ADME, Cricetulus griseus
In short: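 SRD15 cells (Insig-1/Insig-2-deficient CHO-7) in Medium A with 5% FBS, compound for 16 h; Hmgcr mRNA by quantitative real-time PCR in triplicate, comparative CT method normalized to hamster GAPDH, control defined as 1; mean ± s.d., n = 3 independent experiments.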

[12] = biological target: T3, Protein cereblon/3-hydroxy-3-methylglutaryl-coenzyme A reductase (Cricetulus griseus); assay: Protac activity at CRBN/HMGCR in Insig-1/Insig-2 deficient Chinese hamster SRD15 cells assessed as HMGCR level at 1 uM after 16 hrs in presence of 0.3 uM atorvastatin by immunoblotting analysis (reference value: 1)
Target sequence in this assay (G3H338 1-445 partner): as the sequence (G3H338 1-445 partner) above
Target sequence in this assay (P00347 whole entry): as the sequence (P00347 whole entry) above

T1 sequence (P04035 whole entry, looked up): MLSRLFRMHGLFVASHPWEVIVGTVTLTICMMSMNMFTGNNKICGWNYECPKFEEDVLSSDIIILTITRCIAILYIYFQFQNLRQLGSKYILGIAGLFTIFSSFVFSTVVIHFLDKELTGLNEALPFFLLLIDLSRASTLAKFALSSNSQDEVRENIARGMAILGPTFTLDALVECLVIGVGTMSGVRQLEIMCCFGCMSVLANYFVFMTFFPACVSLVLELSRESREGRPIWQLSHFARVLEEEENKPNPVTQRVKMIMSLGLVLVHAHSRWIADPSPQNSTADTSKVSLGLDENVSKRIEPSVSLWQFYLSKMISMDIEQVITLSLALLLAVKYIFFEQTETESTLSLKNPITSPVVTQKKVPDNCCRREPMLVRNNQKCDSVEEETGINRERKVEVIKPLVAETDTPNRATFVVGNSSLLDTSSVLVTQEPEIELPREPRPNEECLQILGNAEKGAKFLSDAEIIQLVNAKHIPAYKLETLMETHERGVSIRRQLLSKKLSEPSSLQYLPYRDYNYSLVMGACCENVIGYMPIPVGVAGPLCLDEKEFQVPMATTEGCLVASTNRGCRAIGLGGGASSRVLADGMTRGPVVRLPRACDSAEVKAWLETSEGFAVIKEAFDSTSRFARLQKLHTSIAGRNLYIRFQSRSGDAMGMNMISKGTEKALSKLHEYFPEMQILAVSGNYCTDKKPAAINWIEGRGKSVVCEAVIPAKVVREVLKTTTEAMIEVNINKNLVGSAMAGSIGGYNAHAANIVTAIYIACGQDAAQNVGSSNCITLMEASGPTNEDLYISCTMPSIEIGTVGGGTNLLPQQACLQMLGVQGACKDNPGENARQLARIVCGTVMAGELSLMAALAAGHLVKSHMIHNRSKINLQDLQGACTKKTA
T1 sequence (Q96SW2 whole entry, looked up): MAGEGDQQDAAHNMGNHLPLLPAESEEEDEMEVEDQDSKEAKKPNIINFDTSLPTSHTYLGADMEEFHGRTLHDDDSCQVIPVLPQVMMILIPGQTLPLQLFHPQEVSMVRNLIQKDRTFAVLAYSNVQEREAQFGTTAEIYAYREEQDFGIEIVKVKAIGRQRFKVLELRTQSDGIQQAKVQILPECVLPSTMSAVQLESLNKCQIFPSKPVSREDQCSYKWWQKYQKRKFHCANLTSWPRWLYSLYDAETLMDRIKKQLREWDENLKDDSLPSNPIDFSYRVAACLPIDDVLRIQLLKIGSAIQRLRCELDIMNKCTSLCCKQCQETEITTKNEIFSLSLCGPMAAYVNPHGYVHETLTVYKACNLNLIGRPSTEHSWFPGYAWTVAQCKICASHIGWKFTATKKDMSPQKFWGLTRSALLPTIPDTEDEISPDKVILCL

For `CC(C)c1c(C(=O)Nc2ccccc2)c(-c2cccc(OCCCc3cn(CCOCCOCCOCCOCCNc4cccc5c4C(=O)N(C4CCC(=O)NC4=O)C5=O)nn3)c2)c(-c2ccc(F)cc2)n1CC[C@@H](O)C[C@@H](O)CC(=O)O` (some centres not stated), the Activity [1] was “Active”, the fold change (FC) [2] was 7 and the Activity [3] was “inactive”. The fold change (FC) [4] was 0.3 to 0.6, the fold change (FC) [5] was 0.3 and the Activity [6] was “inactive”. The inhibition [7] was “Active”, the Activity [8] was “inactive” and the Activity [9] was “Non-Toxic”. For the same molecule, the Activity [10] was “Active”, the Activity [11] was “Non-Toxic” and the fold change (FC) [12] was 1.
